Measurements reported in ChEMBL document CHEMBL1144725, “Seco-terpenoids and other constituents from Elateriospermum tapos” (J Nat Prod, 2008).
≈ marks a conversion by molar mass, not a printed value. Calls of active or inactive are those of the source. No cut-off for these calls is given here.

Experiments:
[1] = tested on: Cancer cell lines; experiment: Cytotoxicity against human breast cancer cells at 10 ug/mL; type: functional, cell-based
[2] = tested on: NCI-H187; experiment: Cytotoxicity against human NCI-H187 cells at 10 ug/mL; type: functional, cell-based
[3] = tested on: Mycobacterium tuberculosis; experiment: Antimycobacterial activity against Mycobacterium tuberculosis H37Ra by microplate alamar blue assay; type: functional
How it was run: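 Microplate Alamar Blue assay against Mycobacterium tuberculosis H37Ra, with isoniazid and kanamycin sulfate as reference drugs.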

[4] = Cytotoxicity against human breast cancer cells; type: functional, cell-based; conditions: Cancer cell lines
[5] = tested on: NCI-H187; experiment: Cytotoxicity against human NCI-H187 cells; type: functional, cell-based
[6] = tested on: KB; experiment: Cytotoxicity against human KB cells; type: functional, cell-based

Compound | Activity [1] | Activity [2] | further results
C=C(C)[C@H]1CC[C@]2(C)[C@H]3CC[C@@H]4[C@@]5(C)CC[C@H](O)C(C)(C)[C@@H]5CC[C@@]4(C)[C@]3(C)CC[C@@H]12 | inactive | inactive | –
CC1(C)[C@H](O)[C@@H](O)C[C@]2(C)[C@@H]1CC[C@]13C=C[C@](C)(C1)C(=O)C[C@H]32 | inactive | inactive | –
C=C(C)[C@@H]1CC[C@]2(C)CC[C@]3(C)[C@H](CC[C@@H]4[C@@]5(C)CC[C@H](O)C(C)(C)[C@@H]5CC[C@]43C)[C@@H]12 | inactive | inactive | –
COc1cc(O)c2c(=O)cc(-c3ccc(OC)c(-c4c(O)cc(O)c5c(=O)cc(-c6ccc(O)cc6)oc45)c3)oc2c1 | inactive | inactive | –
COC(=O)C[C@@]1(C)C(C(C)(C)C(=O)OC)CC[C@@]2(C)C3=CC[C@@]4(C(=O)O)CCC(C)(C)CC4[C@]3(C)CCC12 (stereo partly specified) | – | – | MIC [3]: 3.13 µg/mL (≈ 5.9 µM); IC50 [4]: 7.08 µg/mL (≈ 13.3 µM); IC50 [5]: 4.65 µg/mL (≈ 8.76 µM)
C=C[C@]1(C)C=C2CC[C@@H]3C(C)(C)[C@H](O)C(=O)C[C@@]3(C)[C@@H]2C[C@@H]1O | inactive | inactive | –
CC1(C)CC[C@]2(C(=O)O)CC=C3[C@]4(C)CC[C@H]5C(C)(C)[C@@H](O)CC[C@]5(C)[C@H]4CC[C@@]3(C)[C@@H]2C1 | inactive | inactive | –
C=C(C)[C@@H]1CC[C@]2(C)CC[C@]3(C)[C@H](CC[C@@H]4[C@@]5(C)CC[C@H](OC(C)=O)C(C)(C)[C@@H]5CC[C@]43C)[C@@H]12 | inactive | inactive | –
COc1cc(O)c2c(=O)cc(-c3ccc(O)c(-c4c(O)cc(O)c5c(=O)cc(-c6ccc(O)cc6)oc45)c3)oc2c1 | inactive | inactive | –
Cc1c2ccncc2c(C)c2c1[nH]c1ccccc12 [ELLIPTECINE] | – | – | IC50 [6]: 0.41 µg/mL (≈ 1.66 µM); IC50 [4]: 0.13 µg/mL (≈ 0.528 µM); IC50 [5]: 0.52 µg/mL (≈ 2.11 µM)
O=c1cc(-c2ccc(O)c(-c3c(O)cc(O)c4c(=O)cc(-c5ccc(O)cc5)oc34)c2)oc2cc(O)cc(O)c12 | inactive | inactive | –
COC(=O)C(C)(C)C1CC[C@@]2(C)C3=CC[C@@]4(C(=O)O)CCC(C)(C)CC4[C@]3(C)CCC2[C@@]1(C)CC(=O)O (stereo partly specified) | inactive | inactive | –
NNC(=O)c1ccncc1 [ISONIAZID] | – | – | MIC [3]: 0.05 µg/mL (≈ 0.365 µM)
C=C[C@@]1(C)C(=O)C=C2C(=CC[C@@H]3C(C)(C)[C@H](O)C(=O)C[C@@]23C)[C@H]1O | inactive | inactive | –
COc1ccc(-c2cc(=O)c3c(O)cc(O)c(-c4cc(-c5cc(=O)c6c(O)cc(OC)cc6o5)ccc4O)c3o2)cc1 | inactive | inactive | –
C=Cc1c(C)c(O)cc2c1CCC(C(C)(C)C(=O)O)[C@@]2(C)CC(=O)O (stereo partly specified) | inactive | inactive | –
NC[C@H]1O[C@H](O[C@H]2[C@H](O)[C@@H](O[C@H]3O[C@H](CO)[C@@H](O)[C@H](N)[C@H]3O)[C@H](N)C[C@@H]2N)[C@H](O)[C@@H](O)[C@@H]1O.O=S(=O)(O)O [KANAMYCIN SULFATE] | – | – | MIC [3]: 1.25 µg/mL
CC(=O)O[C@H]1CC[C@]2(C)[C@H]3CC[C@]4(C)C(=CC[C@@]5(C(=O)O)CCC(C)(C)C[C@H]54)[C@]3(C)CC[C@H]2C1(C)C | inactive | inactive | –
